Experimental data taken from ChEMBL document CHEMBL4513216, “Probing the Open Global Health Chemical Diversity Library for Multistage-Active Starting Points for Next-Generation Antimalarials” (ACS Infect Dis, 2020).

Experiment: Toxicity liver stage against HepG2, at 10uM
Type: cell-based
Design: test concentration 10 uM, cell line HepG2-A16-CD81EGFP
Conditions: human, HepG2-A16-CD81EGFP cells; read-out: INHIBITION
Summary of the method: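 Uninfected HepG2-A16-CD81EGFP cells, 3 × 10^3 per well, 1536-well, plated on prespotted compound at 10 μM final, parasite-free screening media added to match infected plates; puromycin 10 μM positive, DMSO 0.5% negative; run in parallel with 48 h PbLuc assay at 37 °C, 5% CO2; viability by CellTiter-Glo luminescence, normalized to controls.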

Row | Structure (SMILES) | cytotoxicity at 10 µM
1 | Cc1cnn(CC2CCCCN2Cc2ncc(C(C)(C)C)o2)c1 (stereo not given) | -3.44%
2 | O=C(NC1CCN(c2cccc(C(F)(F)F)n2)CC1)C1CC1 | -0.432%
3 | Cc1nccn1C1CCCN(C(=O)c2sccc2-n2cnnn2)C1 (stereo not given) | -12.2%
4 | CCc1nc(CN2CCCN(C(=O)C(C)n3ccnc3)CC2)cs1 (stereo not given) | -13.8%
5 | Cc1cc(C(=O)NC2CCCc3c2cnn3-c2cccc(C)c2C)[nH]n1 (stereo not given) | 51.4%
6 | COc1ccc(CNCC2CN(C3CC3)CCO2)cc1C (stereo not given) | -8.01%
7 | Cc1ccc(C(=O)N2CCCN(Cc3cccs3)CC2)n1C | -0.926%
8 | COc1ccccc1CC(=O)N1CCCC(CNS(C)(=O)=O)C1 (stereo not given) | 0.691%
9 | O=C(c1cc[nH]n1)N1CCCC(c2cccc(-n3ccnc3)n2)C1 (stereo not given) | 6.88%
10 | Cc1nc2c(c(=O)n1C)CCN(C(=O)CCc1ccccc1O)CC2 | 0.53%
11 | O=C(O)CCCC(=O)N1CCC(c2noc3cc(F)ccc23)CC1 | -4.66%
12 | CN(CC(N)=O)Cc1cc(Cl)cc2cccnc12 | 6.37%
13 | Cc1nn(CCC#N)c(C)c1[C@@H]1C=C[C@@H](NCc2ccc(F)cc2)C1 | 2%
14 | COc1ccc(CN2CCCCCC2c2cccs2)c(OC)c1 (stereo not given) | 11%
15 | CN(Cc1cccc(F)c1)C(=O)CN1CCCC1CCc1ccccc1 (stereo not given) | -12%
16 | CN(Cc1cnn(C)c1)S(=O)(=O)N1CCc2ccccc2C1 | -6.47%
17 | Cc1noc(C)c1-c1cccc(CC2CCN(C(=O)CN)C2)n1 (stereo not given) | -3.36%
18 | CCn1nc2c(cc1=O)CN(Cc1nc(-c3cccnc3)no1)CC2 | -5.86%
19 | CCOc1cc(CNCCCn2ccnc2)cc(Cl)c1OC | -5.21%
20 | Cc1nc(C(=O)N(C)CC2CCCO2)nn1-c1ccccc1C(C)C (stereo not given) | -3.62%
21 | Cc1nc(CN2CCO[C@@H]3CC(COc4ccccn4)C[C@H]32)cs1 (stereo not given in full) | 8.57%
22 | c1cnc(N2CCC3(CCCN(Cc4ccncc4)C3)CC2)nc1 | -91.6%

Row | Structure (SMILES) | cytotoxicity at 10 µM
23 | COCCN1CCO[C@@H]2CN(C(=O)c3ccc4[nH]ccc4c3)CC[C@@H]2C1 | -110%
24 | Cc1nc(CCCC(=O)Nc2cccc(N3CCNC3=O)c2)cs1 | -2.26%
25 | Cc1ccc(C(=O)N(C)Cc2c(C)noc2C)c(=O)[nH]1 | -8.2%
26 | CCc1nnc(CN2CCCCC2Cn2nc(C)nc2C)o1 (stereo not given) | -2.4%
27 | COCCOCC(=O)N(C)Cc1ccc(OCc2cccs2)cc1 | 4.38%
28 | O=C1CC(c2ccncc2)C2(CCN(Cc3nccs3)CC2)N1 (stereo not given) | 4.8%
29 | COc1ccc2nnc(CCC(=O)Nc3nc4c(s3)CCC4)n2n1 | -4.8%
30 | CCc1ccc(CN2CCC3(CC2)NC(=O)CC3c2ccncc2)o1 (stereo not given) | 1.83%
31 | N#Cc1cc(F)ccc1NCC1CCN(S(=O)(=O)C(F)F)CC1 | 18.4%
32 | O=c1n(CCNCc2ccc3ccccc3c2)nc2ccccn12 | 18.6%
33 | CC(C)C1CCC(N2CCN(CCCS(C)(=O)=O)CC2)CC1 (stereo not given) | 0.803%
34 | COCCNC(=O)c1cc(S(=O)(=O)N2CCCC2)cs1 | 6.15%
35 | CC1CCN(c2cc(NC(=O)C3CC3)ncn2)CC1 | -8.67%
36 | COc1cccc(CN2CCN(c3ccc4nncn4n3)C(C)C2)c1 (stereo not given) | 38.3%
37 | COC1CCCN(C(=O)NCC(C)(C)SC)C1 (stereo not given) | 10.5%
38 | CC(C)Cn1ncc(C(=O)NS(=O)(=O)c2ccccc2)c1C1CC1 | 2.35%
39 | Cn1cc(C2CCCN2C(=O)CCc2cnn(-c3ccccc3)c2)cn1 (stereo not given) | -6.88%
40 | O=C1NCC2(CCCN(Cc3ccc(Cl)s3)C2)Oc2ccccc21 (stereo not given) | 8.69%
41 | CC(C)c1cc(N[C@@H](CO)C(N)=O)n2nccc2n1 | -1.28%
42 | O=C(CN1CCCCCC1)NCc1ccc2[nH]c(=O)[nH]c2c1 | -2.86%
43 | CC1CCc2c(c3ccccc3[nH]c2=O)O1 (stereo not given) | -8.41%
44 | CC1CN(CC(=O)Nc2ccncc2)CCN1Cc1nccn1C (stereo not given) | -13.7%

Row | Structure (SMILES) | cytotoxicity at 10 µM
45 | CS(=O)(=O)c1nccn1CCOc1ccc(F)cc1Cl | 13.1%
46 | COc1ccccc1N1CCC(CNC(=O)N(C)Cc2ccco2)C1 (stereo not given) | -146%
47 | O=C([C@H]1C[C@H]2OCC[C@H]2N(C(=O)c2cnccn2)C1)N1CCCCO1 | 12.7%
48 | CCN1CC(CN2CCOCC2)Oc2ncccc2C1=O (stereo not given) | -1.1%
49 | c1cncc(-c2noc(CNCC3CCCN3c3cccnn3)n2)c1 (stereo not given) | -4.6%
50 | Cc1ncc(-c2ccnc(N3CC[C@H](O)C3)n2)c(-c2cccnc2)n1 | -8.49%
51 | O=C(Cn1nc(-c2ccc(F)cc2)oc1=O)NCC1CCCO1 (stereo not given) | 1.62%
52 | COCC(C)NCc1ccc2[nH]c(C)c(C)c2c1 (stereo not given) | -3.06%
53 | CCc1nnc(CN(C)C[C@@H]2CCCN3CCCC[C@H]23)o1 | 1.52%
54 | Cc1nccn1CC1CCCN1S(=O)(=O)Cc1cccc(C#N)c1 (stereo not given) | -20.7%
55 | COc1cccc(S(=O)(=O)CCN2CCN(CC(F)F)CC2)c1 | -3.96%
56 | CC(C)(C)c1cnc(CN2CCC(NC(=O)Nc3ccccc3)CC2)o1 | -12.3%
57 | Cc1cccc(CN2CC[C@@H]3[C@@H]2CCN3C(=O)c2cc(C)on2)n1 | -0.762%
58 | CCc1cc(CNC(=O)Nc2cc(F)cc(N3CCCC3)c2)on1 | 4.79%
59 | Nc1nc2nc(C3CCCN(C(=O)c4cnccn4)C3)ccc2s1 (stereo not given) | -16%
60 | CCc1nc(CCNC(=O)NC2CCSCC2)cs1 | -5.55%
61 | Cc1nc([C@@H]2C[C@@H]3CCN(C(=O)c4occc4C)C[C@H]3O2)no1 | -1.04%
62 | OC(CN(Cc1ccccc1)Cc1ccon1)c1cccs1 (stereo not given) | -0.359%
63 | NC(=O)C1CCN(C(=O)CSC2CCCc3ccccc32)CC1 (stereo not given) | 1.4%
64 | O=C(NCCn1cnc(C2CCCC2)cc1=O)NCc1cccs1 | -7.05%
65 | CCc1cc(O)n2nc(C3CCN(C(=O)c4ccccn4)CC3)cc2n1 | 2.29%
66 | CCCNC(=O)c1cc(-c2ccn(C(C)C)n2)n2ccccc12 | 1.92%

Row | Structure (SMILES) | cytotoxicity at 10 µM
67 | N#Cc1cn(C2CC2)c(=O)n(Cc2ncc(-c3cccs3)o2)c1=O | 14.8%
68 | CC(C)NC(=O)C1(Cc2ccccc2-c2cncnc2)CCCNC1 (stereo not given) | 3.67%
69 | O=C(NCc1ccco1)c1cc(N2CC[C@@H](O)C2)ccn1 | -2.93%
70 | c1ccc(Cc2noc(CN3CCOC(Cn4cncn4)C3)n2)cc1 (stereo not given) | 1.28%
71 | Cc1ncsc1-c1nnc(C2CCN(CC3CCCCC3)CC2)o1 | 1.59%
72 | COc1ccccc1CNC(=O)CN(C)C(C)c1ccncn1 (stereo not given) | -4.73%
73 | NC(=O)c1cccc(OCC(=O)N2CCCC(n3ccnc3)C2)c1 (stereo not given) | -9.37%
74 | CC(C)(C)OC(=O)N1CCN(c2ccc(F)cc2)CC1C(=O)O (stereo not given) | -1.73%
75 | CCOCC(O)CN1CCN(C(=O)Cc2ccc3c(c2)CCO3)CC1 (stereo not given) | -18.5%
76 | CC(C)c1nnc2n1CC(CNCc1nc3ccccc3o1)CC2 (stereo not given) | -1.85%
77 | CN(C)C(=O)C1CCN(c2cncc(-n3cccn3)n2)CC1 | -10.9%
78 | COc1cccc2ccn(CC(=O)NCC(C)C)c12 | -36.5%
79 | CN1C[C@@H](O)[C@]2(CCN(C(=O)c3ccccc3)C2)S1(=O)=O | 0.148%
80 | CC[C@H]1N(CC2CCC2)CCC[C@]12CCC(=O)N2Cc1ccncc1 | -0.508%
81 | COCC(=O)N1CCC2(CC1)CC(=O)N(Cc1ccc(Cl)cc1)C2 | 0.96%
82 | O=C(c1nc2sccn2c1-c1ncc[nH]1)N1CCCCC1 | 7.52%
83 | CC(C)Cc1n[nH]c(C2CC(=O)N(CC(C)C)C2)n1 (stereo not given) | 3.49%
84 | Cc1cc2cccc(NC(=O)N3CCC(N4CCSCC4)CC3)c2o1 | -3.25%
85 | CCOCC(=O)NCC1(NC(C)c2ccccc2)CCOCC1 (stereo not given) | -8.01%
86 | CC1c2ncc(COc3cccnc3)n2CCN1Cc1cnn(C)c1 (stereo not given) | -112%
87 | Cc1nccn1C1CCCN(C(=O)CCOCC(F)(F)F)C1 (stereo not given) | -11.4%
88 | CNC(=O)c1ccc(C(=O)N2CCCC2c2c(C)nn(C)c2C)cn1 (stereo not given) | -12.8%

Row | Structure (SMILES) | cytotoxicity at 10 µM
89 | Cc1ccc(NC2(C(=O)N3CCn4cncc4C3)CCCCC2)cc1C | 8.47%
90 | O=C(Cn1ccc2ccccc21)NCc1ccc(C(=O)O)cc1 | -6.13%
91 | Cc1c(S(=O)(=O)N2CCCCC2c2nnc(-c3cccs3)o2)cnn1C (stereo not given) | 3.22%
92 | CCN1CCC(c2cncc(N(C)C)n2)CC1 | 5.12%
93 | CC(C)c1nc2c(n1C)CCN(CCS(=O)(=O)c1ccccc1)C2 | 5.11%
94 | CNC(=O)CCS(=O)(=O)Cc1coc(-c2ccc(F)cc2)n1 | -3%
95 | O=C(Nc1ccc(F)cc1)N1C[C@@H]2CC[C@H]1CN(Cc1cccnc1)C2 | -13.4%
96 | O=C(c1ccc(-n2ccnc2)nc1)N1CCCC(n2cccn2)C1 (stereo not given) | -5.13%
97 | O=C(c1ccncc1)N1CC[C@@H](O)[C@@H](O)[C@H](N2CCC(F)(F)CC2)C1 | -10%
98 | CNC(=O)[C@@]12CCC3(CCN(S(C)(=O)=O)CC3)[C@@H]1CN(S(C)(=O)=O)C2 | -16.1%
99 | Cc1ccc(C(=O)NCC2(O)CCOCC2)cc1Br | -1.3%
100 | Cc1cccc(-c2noc(CN3CCn4c(nnc4C4CC4)C3)n2)c1 | -9.03%
101 | CN(C)c1ncc2c(O)nc(C3CCCNC3)cc2n1 (stereo not given) | 8.62%
102 | CC1c2ncc(COCC3CCCC3)n2CCN1S(=O)(=O)N(C)C (stereo not given) | 14.6%
103 | Cc1cccn2c(=O)cc(CN3CCCC3Cn3cccn3)nc12 (stereo not given) | -4.55%
104 | Fc1ccc(CN2CCC(c3n[nH]c4ncccc34)CC2)cc1F | 9.12%
105 | Cn1cnc(S(=O)(=O)NCCN2CCCCCC2)c1Cl | -17.2%
106 | CCc1ccc2c(C3CN(S(C)(=O)=O)C3)ncn2c1 | 10.6%
107 | COCC(=O)NCC1CCC(c2ccnc3ncnn23)CC1 (stereo not given) | 1.36%
108 | Cc1cc(C)nc(CCNC(=O)[C@H]2CNC[C@@H](C(=O)N3CCCC3)C2)n1 | -20.9%
109 | COC(=O)c1cc(OCC2CCC2)cc(C(=O)N[C@H](C)C(N)=O)c1 | 16.6%
110 | Cn1ncc2c1C(COCC1CC1)CN(Cc1ccco1)C2 (stereo not given) | -78.6%
